≈ marks a conversion by molar mass, not a printed value.

The term IC50 denotes the concentration needed to halve the response being measured. Read a high IC50 as a need for much substance. The term T/C denotes the result in the treated group divided by that in the control group, in per cent.

Experiment [1] has as its system L1210. In words: Growth inhibition of L1210 murine leukemia cells after 3 day exposure in MTT reduction assay. The conditions noted are these: Mus musculus, L1210, 3 days.
For experiment [2], the system named is L1210. In words: Growth inhibition of L1210 murine leukemia cells after 1 hr exposure in untreated control culture. Format: functional, cell-based. To be noted: Mus musculus, L1210, 1 h. The procedure, abridged:
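L1210 cells were exposed to graded concentrations for 1 h at 37 °C, washed twice in McCoy 5A, and plated at 5×10^2 cells/plate in an agar upper layer using a modified Hamburger–Salmon method. Plates were kept 5–7 days at 37 °C in 5% CO₂, 20% O₂, 95% humidity. Colonies >60 μm were counted as % of untreated control, and IC50 was read from dose–response curves.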

Experiment [3] relates to HT-29. In words: Growth inhibition of HT 29 cell line by MTT reduction for 3 days of incubation time. Format: functional, cell-based. The conditions noted are these: Homo sapiens, HT-29, 72 h. The procedure, abridged:
(§1)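 Exponentially growing A549 or HT29 cells were seeded at 5×10^3/mL in RPMI and exposed to graded concentrations for 72 h (37 °C, 5% CO₂), in quadruplicate wells. MTT was added at 65 h, followed by a further 7–24 h incubation. Formazan was dissolved in DMSO and read at 492 nm. Results were expressed as extinction ratio to medium-only control, and IC50 was taken as 50% growth inhibition.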
A general note: Tetrazolium dyes change colour on reduction, which living cells bring about.

The subject of experiment [4] is A549. In words: Growth inhibition of A 549 cell line by MTT reduction for 3 days of incubation time. It counts as functional, cell-based. The conditions noted are these: Homo sapiens, A549, 72 h. The essentials: as §1
The test system of experiment [5] is L1210. In words: Growth inhibition of L1210/ADM murine leukemia cells after 3 day exposure in MTT assay. The conditions noted are these: Mus musculus, L1210, 3 day.
A short description of experiment [6]: Evaluated for the degree of resistance as the ratio of IC50 L1210 / ADM to IC50 of L1210. Format: functional. The essentials: (§2)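 Colony (stem cell) assay comparing L1210 and L1210/ADM cells under continuous exposure, with the compound mixed into the agar upper layer before plating. Cells were plated at 5×10^2 per plate and incubated 5–7 days at 37 °C. Colonies >60 μm were counted relative to untreated control, and IC50 values were taken from dose–response curves to form the resistance ratios.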

The nature of experiment [7]: Evaluated for the degree of cross resistance as the ratio of degree of resistance of doxorubicin to degree of resistance of the compound. Format: functional. The essentials: as §2
Experiment [8] is filed under the species Homo sapiens. In words: Activity against internally growing human tumor A-549 tested in subrenal capsule assay. Format: functional. The essentials: (§3)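 Human tumors were grown intrarenally in a subrenal capsule assay. Tumor area of the treated group was scored against the control group as follows: >50%, between 10% and 50%, or <10% of control.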
For experiment [9], the species on record is Homo sapiens. In words: Activity against internally growing human tumor LXF tested in subrenal capsule assay. It counts as functional. The essentials: as §3
The test system of experiment [10] is L1210. In words: Percentage ratio of mean survival time of treated animals to untreated controls for L1210 mouse leukemia treated by 3.1 mg / kg dosed intravenously on 1,5,and 9 days. The conditions noted are these: route intravenous.
The species named for experiment [11] is Homo sapiens. In words: Activity against internally growing human tumor HT-29 tested in subrenal capsule assay. It counts as functional. The essentials: as §3
For experiment [12], the species on record is Homo sapiens. In words: Activity against internally growing human tumor LXF / ADM tested in subrenal capsule assay. Format: functional. The essentials: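 Tumors were resected at about 1/3 cm, cut into pieces of about 5 mm³, and retransplanted repeatedly until sensitivity was reduced. The subline was then tested in the subrenal capsule assay, with tumor area of the treated group scored as >50%, 10–50%, or <10% of control.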

The test system of experiment [13] is HT-29. In words: Growth inhibition of HT 29 cell line by MTT reduction for 7 days of incubation time. The conditions noted are these: Homo sapiens, HT-29, 168 h.
Experiment [14] deals with A549. In words: cells. The conditions noted are these: Homo sapiens, A549, 168 h.

As for `CC1O[C@@H](O[C@H]2C[C@](O)(CO)Cc3c(O)c4c(c(O)c32)C(=O)c2ccccc2C4=O)C[C@@H](O)[C@@H]1NC(=O)C(F)(F)F` (stereo partly specified), the IC50 in the experiment on L1210 [1] came to 0.015 µg/mL (≈ 0.0258 µM); with L1210 [2], 0.0064 µg/mL (≈ 0.011 µM); in the experiment with HT-29 [3] it was 0.026 µg/mL (≈ 0.0447 µM); in the experiment on A549 [4], 0.011 µg/mL (≈ 0.0189 µM).

With `CC1O[C@@H](O[C@H]2C[C@](O)(CO)Cc3c(O)c4c(c(O)c32)C(=O)c2ccccc2C4=O)C[C@@H](O)[C@@H]1N1CCOCC1` (stereo partly specified), the IC50 was determined as 0.15 µg/mL (≈ 0.27 µM) with L1210 [1], 0.21 µg/mL (≈ 0.378 µM) in the experiment on L1210 [2], 0.13 µg/mL (≈ 0.234 µM) in the experiment with HT-29 [3] and 0.054 µg/mL (≈ 0.0972 µM) with A549 [4].

As for `CC1O[C@@H](O[C@H]2C[C@](O)(CO)Cc3c(O)c4c(c(O)c32)C(=O)c2ccccc2C4=O)C[C@@H](O)[C@@H]1N.Cl` (stereo partly specified), the IC50 was determined as 0.1 µg/mL in the experiment on L1210 [5]; 0.009 µg/mL with L1210 [1]; 0.022 µg/mL with L1210 [2]; 0.01 µg/mL with HT-29 [3]; 0.009 µg/mL with A549 [4]. In addition, the Degree of resistance in experiment [6] was determined as 11. Further, in [7], the Degree of cross resistance is 24. In addition, the T/C in the experiment listed under Homo sapiens [8] was more than 50%; in the experiment filed under Homo sapiens [9], more than 10%; in the experiment with L1210 [10], 133%; in the experiment filed under Homo sapiens [11] it was more than 50%; in the experiment filed under Homo sapiens [12] it was more than 50%.

In the case of `COc1cccc2c1C(=O)c1c(O)c3c(c(O)c1C2=O)C[C@@](O)(C(=O)CO)C[C@@H]3O[C@H]1C[C@H](N)[C@H](O)[C@H](C)O1` [DOXORUBICIN], the IC50 stood at 0.9 µg/mL (≈ 1.66 µM) in the experiment with L1210 [5]; 0.04 µg/mL (≈ 0.0736 µM) in the experiment with L1210 [2]; 0.06 µg/mL (≈ 0.11 µM) with HT-29 [3]; 0.02 µg/mL (≈ 0.0368 µM) in the experiment on HT-29 [13]; 0.05 µg/mL (≈ 0.092 µM) in the experiment on A549 [4]; 0.02 µg/mL (≈ 0.0368 µM) in the experiment with A549 [14]. Besides, the Degree of resistance in experiment [6] turned out to be 45. The Degree of cross resistance in experiment [7] was 100. The T/C in the experiment filed under Homo sapiens [8] is listed as more than 10%; in the experiment filed under Homo sapiens [9], less than 10%; in the experiment filed under Homo sapiens [11], more than 10%; in the experiment listed under Homo sapiens [12], more than 10%.

For `CC1O[C@@H](O[C@H]2C[C@](O)(CO)Cc3c(O)c4c(c(O)c32)C(=O)c2ccccc2C4=O)C[C@@H](O)[C@@H]1N=[N+]=[N-]` (stereo partly specified), the 50% inhibitory concentration (IC50) in the experiment on L1210 [1] worked out at 0.13 µg/mL (≈ 0.254 µM); with L1210 [2] it was 0.26 µg/mL (≈ 0.508 µM); with HT-29 [3], 0.46 µg/mL (≈ 0.899 µM); in the experiment with A549 [4], 0.24 µg/mL (≈ 0.469 µM).

Values taken from ChEMBL document CHEMBL1126683, “Synthesis and antitumor activity of isodoxorubicin analogues” (J Med Chem, 1993).
